Here are results for three compounds from ChEMBL document CHEMBL5647683 (Oncogene, 2008).

Usually IC50 stands for the concentration needed to halve the response being measured. A word on the T/C: it is the result in the treated group divided by that in the control group, in per cent.

The nature of test [1]: Inhibition of human EGFR S752_I759del8 mutant expressed in mouse BaF3 cells assessed as reduction in cell survival incubated for 48 hrs by WST assay.
The nature of test [2]: Inhibition of human EGFR variant III deletion expressed in mouse BaF3 cells assessed as reduction in cell survival incubated for 48 hrs by WST assay.
Test [3] in a line: Inhibition of human EGFR L747_P753del7insS-T790M mutant expressed in mouse BaF3 cells assessed as reduction in cell survival incubated for 48 hrs by WST assay.
Test [4] can be described thus: Inhibition of human EGFR S752_I759del8-T790M mutant expressed in mouse BaF3 cells assessed as reduction in cell survival incubated for 48 hrs by WST assay.
Test [5] is described as follows: Inhibition of human EGFR L858R-T790M double mutant expressed in mouse BaF3 cells assessed as reduction in cell survival incubated for 48 hrs by WST assay.
The test system of test [6] is A-431. The experiment in a line: Antitumor activity against human A-431 cells xenografted athymic NMRI-nu/nu female mouse as reduction in tumor volume at 75 mg/kg, po administered daily for 25 days relative to control. Format: functional. Particulars: time 25 day. The method in brief:
(§1)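 Female athymic NMRI-nu/nu mice (5–6 weeks, 21–31 g) given 1–5×10⁶ cells into the right flank; MDA-MB-453 tumors started from fresh 2×2×2 mm fragments. At 40–130 mm³, tumors were randomized to weight-based daily oral gavage (10 ml/kg; 1.8% HP-β-CD, 5% acetic acid (10%), 0.5% Natrosol) or vehicle. Caliper measurement 3×/week, volume π/6×L×W². Expressed as cumulative treated/control volume ratio; one-way ANOVA with Dunnett's test.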
(In general: A xenograft is tissue or cells of one species grown in another, often human tumour cells in immunodeficient mice.)

Test [7] has as its system A-431. Put plainly: Antitumor activity against human A-431 cells xenografted athymic NMRI-nu/nu female mouse as reduction in tumor volume at 2x100 mg/kg, po administered daily for 25 days relative to control. It is filed as functional. Particulars: dose 100 mg/kg, time 25 day. The method in brief:
as §1

For the compound `C#Cc1cccc(Nc2ncnc3cc(OCCOC)c(OCCOC)cc23)c1` [ERLOTINIB], the IC50 is 0.033 µM in test [1]; 0.144 µM in test [2]; more than 10 µM in test [3]; more than 10 µM in test [4]; more than 10 µM in test [5].

In the test on A-431 [6], `COc1cc2ncnc(Nc3ccc(F)c(Cl)c3)c2cc1OCCCN1CCOCC1` [GEFITINIB] displayed a T/C of 46%.

In the case of `CS(=O)(=O)CCNCc1ccc(-c2ccc3ncnc(Nc4ccc(OCc5cccc(F)c5)c(Cl)c4)c3c2)o1` [LAPATINIB], in the test with A-431 [7], the T/C was found to be 32%.
